Results as given in ChEMBL document CHEMBL4382263, “Spirostaphylotrichin X from a Marine-Derived Fungus as an Anti-influenza Agent Targeting RNA Polymerase PB2” (J Nat Prod, 2018).
The source made the active and inactive calls. No cut-off for these calls is given here.

Experiments:
[1] = tested on: Influenza A virus (A/Puerto Rico/8/1934(H1N1)); experiment: Inhibition of RNA-dependent RNA polymerase in Influenza A virus (A/PR/8/34(H1N1)) infected in human 293T cells assessed as reduction in viral RNA level at 10 uM measured at 3 and 6 hrs post infection by RT-PCR method; assay type: cell-based
SGC-7901 = experiment: Cytotoxicity against human SGC7901 cells by MTT assay; assay type: functional, cell-based
Influenza A virus [2] = experiment: Antiviral activity against Influenza A virus (A/PR/8/34(H1N1)) infected in MDCK cells assessed as reduction in viral NP production at 10 uM measured 10 hrs post infection by Western blot analysis; assay type: functional, organism-based; details: Influenza A virus (A/Puerto Rico/8/1934(H1N1))
Outline: (§1)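 Compound added to PR8-infected MDCK cells at defined time points covering the first replication cycle. At 10 h postinfection, NP measured by Western blot and HA mRNA by quantitative RT-PCR.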

[3] = biological target: Polymerase basic protein 2 (Influenza A virus (strain A/Puerto Rico/8/1934 H1N1), UniProt P03428); experiment: Binding affinity to Influenza A virus RNA polymerase PB2 by SPR assay
Sequence of Polymerase basic protein 2 (P03428 whole entry): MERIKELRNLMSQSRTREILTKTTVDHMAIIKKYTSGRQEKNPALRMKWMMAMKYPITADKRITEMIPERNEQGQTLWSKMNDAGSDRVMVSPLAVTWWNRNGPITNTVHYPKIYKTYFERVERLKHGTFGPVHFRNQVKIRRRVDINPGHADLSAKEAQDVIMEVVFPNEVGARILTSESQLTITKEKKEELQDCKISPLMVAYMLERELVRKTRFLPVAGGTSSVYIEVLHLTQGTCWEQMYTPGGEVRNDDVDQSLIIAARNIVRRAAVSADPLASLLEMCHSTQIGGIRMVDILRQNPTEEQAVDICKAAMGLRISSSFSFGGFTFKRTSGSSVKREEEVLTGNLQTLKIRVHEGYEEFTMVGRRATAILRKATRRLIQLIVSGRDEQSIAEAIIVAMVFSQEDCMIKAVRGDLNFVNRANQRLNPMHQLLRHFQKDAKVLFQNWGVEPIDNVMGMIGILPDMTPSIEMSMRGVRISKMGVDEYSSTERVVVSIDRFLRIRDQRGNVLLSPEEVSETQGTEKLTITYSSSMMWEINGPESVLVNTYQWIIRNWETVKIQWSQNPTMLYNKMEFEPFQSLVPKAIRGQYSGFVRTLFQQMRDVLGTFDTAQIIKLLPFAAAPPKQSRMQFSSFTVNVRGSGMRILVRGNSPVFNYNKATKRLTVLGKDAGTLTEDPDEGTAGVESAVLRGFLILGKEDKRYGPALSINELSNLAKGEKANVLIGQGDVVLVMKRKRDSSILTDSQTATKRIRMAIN
Outline: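 PB2-cap protein (0.5 μM) immobilised on CM5 chip at pH 5.0. Compound injected at 7.8–125 nM for 180 s at 50 μL/min, 25 °C; chip regenerated with 50 mM NaOH. KD from fitted sensorgrams; reference compound included.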

Influenza A virus [4] = experiment: Antiviral activity against Influenza A virus (A/PR/8/34(H1N1)) infected in MDCK cells assessed as reduction in virus-induced cytopathic effect co-treated with viral infection for 30 mins and measured after 48 hrs by MTT assay; assay type: functional, organism-based; details: A/Puerto Rico/8/1934(H1N1)
Outline: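 Entire-infection: virus–compound mixture (PR8, MOI 0.01, 30 min at 37 °C) added to MDCK cells. Unabsorbed virus removed; fresh medium with 1 μg/mL TPCK-trypsin plus compound added. Viability by MTT after 48 h.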

Influenza A virus [5] = experiment: Antiviral activity against Influenza A virus (A/PR/8/34(H1N1)) infected in MDCK cells assessed as reduction in virus-induced cytopathic effect treated post viral infection for 1 hr and measured after 48 hrs by MTT assay; assay type: functional, organism-based; details: A/Puerto Rico/8/1934(H1N1)
Outline: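 Postinfection: infected MDCK cells given increasing concentrations for 1 h at 37 °C, then medium replaced. Viability by MTT after a further 48 h.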

Influenza A virus [6] = experiment: Antiviral activity against Influenza A virus (A/PR/8/34(H1N1)) infected in MDCK cells assessed as reduction in plaque formation after 72 hrs by crystal violet staining based assay; assay type: functional, organism-based; details: A/Puerto Rico/8/1934(H1N1)
Outline: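 MDCK monolayers infected with PR8 at MOI 0.005 for 1 h at 37 °C. Overlay of serum-free MEM with serially diluted compound, 2% microcrystalline cellulose and 1.5 μg/mL trypsin. After 72 h, cells fixed and stained with 4% paraformaldehyde/2% crystal violet for 20 min; plaques assessed.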

[7] = tested on: Erysipelothrix rhusiopathiae; experiment: Antibacterial activity against Erysipelothrix rhusiopathiae ATCC 19414; assay type: functional
Influenza A virus [8] = experiment: Antiviral activity against Influenza A virus (A/PR/8/34(H1N1)) infected in MDCK cells assessed as reduction in viral NP protein expression after 24 hrs by DAPI staining based fluorescence microscopic method; assay type: functional, organism-based; details: A/Puerto Rico/8/1934(H1N1)
Outline: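 MDCK cells infected at MOI 0.01 for 1 h, then given increasing concentrations for 24 h. Fixed in 4% paraformaldehyde and blocked with 3% BSA. Stained with anti-NP (1:200, overnight, 4 °C), then FITC secondary (4 h, RT); DAPI nuclear stain; fluorescence microscopy.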

[9] = biological target: Neuraminidase (Influenza A virus (A/Puerto Rico/8/1934(H1N1))) (UniProt P03468); experiment: Inhibition of Influenza A virus (A/PR/8/34(H1N1)) NA assessed as reduction in viral particle release using 2-(4-methylumbelliferyl)-alpha-D-N-acetylneuraminic acid sodium as substrate preincubated for 30 mins followed by substrate addition and measured for 1 hr by fluorescence assay
Sequence of Neuraminidase (Influenza A virus (A/Puerto Rico/8/1934(H1N1))) (P03468 whole entry): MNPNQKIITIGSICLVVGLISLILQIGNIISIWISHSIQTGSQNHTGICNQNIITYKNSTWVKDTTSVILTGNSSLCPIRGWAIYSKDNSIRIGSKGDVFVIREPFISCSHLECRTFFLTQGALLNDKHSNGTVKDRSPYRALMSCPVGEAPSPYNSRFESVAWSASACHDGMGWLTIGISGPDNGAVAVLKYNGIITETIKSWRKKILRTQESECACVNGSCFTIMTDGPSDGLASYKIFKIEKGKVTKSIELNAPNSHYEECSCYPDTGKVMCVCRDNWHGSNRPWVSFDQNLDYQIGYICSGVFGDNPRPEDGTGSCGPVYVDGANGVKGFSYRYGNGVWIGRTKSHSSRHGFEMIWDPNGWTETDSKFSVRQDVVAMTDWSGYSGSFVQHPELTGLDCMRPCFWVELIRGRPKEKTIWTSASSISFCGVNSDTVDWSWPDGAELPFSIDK
Outline: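 PR8 in reaction buffer mixed with twofold-diluted compound for 30 min at 37 °C. 20 μM MUNANA substrate added for 1 h at 37 °C; stopped with 14 mM NaOH. 4-MU fluorescence read at ex 340/em 440 nm.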

Influenza A virus H3N2 = experiment: Antiviral activity against Influenza A virus (A/Aichi/2/68(H3N2)) infected in MDCK cells assessed as reduction in virus-induced cytopathic effect by MTT assay; assay type: functional, organism-based; details: A/Aichi/2/1968(H3N2)
Outline: (§2)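 MTT-based cytopathic-effect reduction assay in MDCK cells. Run in triplicate; IC50 reported as mean ± SD.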

Escherichia coli = experiment: Antibacterial activity against Escherichia coli ATCC 25922; assay type: functional
HepG2 = experiment: Cytotoxicity against human HepG2 cells by MTT assay; assay type: functional, cell-based
Arabidopsis thaliana = experiment: Inhibition of seed germination in Arabidopsis thaliana at 100 ug/ml after 7 days; assay type: functional, organism-based
Outline: (§3)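 Ten surface-sterilised seeds per well on agar. Test solution at 100 μg/mL in 5% EtOH added; three wells per sample. Incubated at 20 °C, 12:12 h photoperiod, 7 days; germination scored.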

[10] = biological target: Polymerase basic protein 2 (Influenza A virus (strain A/Puerto Rico/8/1934 H1N1)) (UniProt P03428); experiment: Inhibition of fluorescently-labeled m7GTP binding to Influenza A virus RNA polymerase PB2 preincubated for 15 mins followed by m7GTP addition measured after 1 hr by HTRF assay
Sequence of Polymerase basic protein 2 (Influenza A virus (strain A/Puerto Rico/8/1934 H1N1)) (P03428 whole entry, looked up): as the sequence (P03428 whole entry) above
Outline: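 PB2 protein preincubated with compound at different concentrations for 15 min at RT. Premixed fluorescent probe (m7GTP cap analogue) added; HTRF read after 1 h. Three independent experiments, mean ± SD.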

[11] = biological target: Hemagglutinin (Influenza A virus (A/Puerto Rico/8/1934(H1N1))) (UniProt P03452); experiment: Inhibition of Influenza A virus (A/PR/8/34(H1N1)) HA-mediated chicken erythrocytes hemagglutination preincubated for 30 mins followed by erythrocytes addition and measured for 1 hr
Sequence of Hemagglutinin (Influenza A virus (A/Puerto Rico/8/1934(H1N1))) (P03452 whole entry): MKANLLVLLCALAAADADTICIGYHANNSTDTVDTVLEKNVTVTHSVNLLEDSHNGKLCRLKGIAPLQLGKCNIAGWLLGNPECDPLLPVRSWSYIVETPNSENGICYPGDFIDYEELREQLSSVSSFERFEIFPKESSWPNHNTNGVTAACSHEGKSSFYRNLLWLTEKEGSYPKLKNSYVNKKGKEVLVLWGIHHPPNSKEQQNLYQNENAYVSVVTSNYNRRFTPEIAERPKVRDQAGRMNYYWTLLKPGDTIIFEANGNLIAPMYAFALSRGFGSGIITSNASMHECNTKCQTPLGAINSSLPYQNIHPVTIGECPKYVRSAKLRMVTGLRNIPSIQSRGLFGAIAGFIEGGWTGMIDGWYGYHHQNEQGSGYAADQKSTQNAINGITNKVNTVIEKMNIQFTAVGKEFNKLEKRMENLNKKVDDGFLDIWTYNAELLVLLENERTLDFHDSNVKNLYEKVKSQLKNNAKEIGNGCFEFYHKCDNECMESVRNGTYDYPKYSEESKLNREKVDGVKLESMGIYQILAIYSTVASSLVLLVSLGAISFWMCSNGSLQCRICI
Outline: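 Twofold serial compound dilutions mixed with PR8 at different titres for 30 min at RT. 0.5% chicken erythrocytes added; read after 1 h at 37 °C. Virus diluent without compound as negative control, PBS as blank.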

Influenza A virus [12] = experiment: Antiviral activity against Influenza A virus (A/PR/8/34(H1N1)) infected in MDCK cells assessed as reduction in virus-induced cytopathic effect by MTT assay; assay type: functional, organism-based; details: A/Puerto Rico/8/1934(H1N1); outline: as §2
Influenza A virus [13] = experiment: Antiviral activity against Influenza A virus (A/PR/8/34(H1N1)) infected in MDCK cells assessed as reduction in viral HA mRNA level at 10 uM measured 10 hrs post infection by qRT-PCR analysis; assay type: functional, organism-based; details: Influenza A virus (A/Puerto Rico/8/1934(H1N1)); outline: as §1
ACHN = experiment: Cytotoxicity against human ACHN cells by MTT assay; assay type: functional, cell-based
Influenza A virus [14] = experiment: Antiviral activity against Influenza A virus isolate 690 (H3) infected in MDCK cells assessed as reduction in virus-induced cytopathic effect by MTT assay; assay type: functional, organism-based; outline: as §2
786-0 = experiment: Cytotoxicity against human 786-O cells by MTT assay; assay type: functional, cell-based
Influenza A virus [15] = experiment: Antiviral activity against Influenza A virus (A/PR/8/34(H1N1)) infected in MDCK cells assessed as reduction in viral HA mRNA expression after 24 hrs by qRT-PCR method; assay type: functional, organism-based; details: A/Puerto Rico/8/1934(H1N1)
Outline: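 Infected MDCK cells treated with a concentration series for 24 h. Total RNA reverse-transcribed; viral HA mRNA quantified by qRT-PCR with GAPDH as internal control. Triplicate, mean ± SD.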

Influenza A virus [16] = experiment: Antiviral activity against Influenza A virus (A/FM-1/1/47(H1N1)) infected in MDCK cells assessed as reduction in virus-induced cytopathic effect by MTT assay; assay type: functional, organism-based; details: A/Fort Monmouth/1/1947(H1N1); outline: as §2
Cynodon dactylon = experiment: Inhibition of seed germination in Cynodon dactylon at 100 ug/ml after 7 days; assay type: functional, organism-based; outline: as §3
Influenza A virus [17] = experiment: Antiviral activity against Influenza A virus (A/PR/8/34(H1N1)) infected in MDCK cells assessed as reduction in viral NP protein expression after 24 hrs by Western blot method; assay type: functional, organism-based; details: A/Puerto Rico/8/1934(H1N1)
Outline: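 MDCK monolayers infected with PR8 at MOI 0.01 for 1 h at 37 °C, then given serial dilutions. At 24 h, lysates equalised for protein and run on 10% SDS-PAGE. NP detected with anti-NP (1:1000) and HRP secondary, β-actin as loading control; ECL read-out.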

[18] = Cytotoxicity against MDCK cells by MTT assay; assay type: cell-based, Canis lupus familiaris; details: dog
Outline: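 MDCK viability measured by MTT at concentrations up to 200 μM. Run in triplicate; CC50 reported.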

Staphylococcus aureus = experiment: Antibacterial activity against Staphylococcus aureus subsp. aureus Rosenbach ATCC 25923; assay type: functional
OS-RC-2 = experiment: Cytotoxicity against human OS-RC2 cells by MTT assay; assay type: functional, cell-based
Influenza A virus [19] = experiment: Antiviral activity against Influenza A virus (A/PR/8/34(H1N1)) infected in MDCK cells assessed as reduction in virus-induced cytopathic effect pretreated with virus for 30 mins followed by viral infection incubated for 30 mins and measured after 48 hrs by MTT assay; assay type: functional, organism-based; details: A/Puerto Rico/8/1934(H1N1)
Outline: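 Preinfection: PR8 (MOI 0.01) mixed with compound for 30 min at 37 °C, then added to MDCK cells for 30 min. Medium replaced with fresh medium containing 1 μg/mL TPCK-trypsin. Viability by MTT after a further 48 h.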

[20] = Antibacterial activity against Pasteurella multocida subsp. multocida ATCC 43137; assay type: functional

Structure (SMILES)	inhibition [1]	IC50 (SGC-7901)	Kd [3]	MIC [7]	MIC (Escherichia coli)	IC50 (HepG2)	inhibition (Arabidopsis thaliana)	IC50 (Influenza A virus [12])	IC50 (ACHN)	IC50 (786-0)	inhibition (Cynodon dactylon)	MIC (Staphylococcus aureus)	IC50 (OS-RC-2)	MIC [20]	other results
CCC(CC)[C@H](NC(C)=O)[C@@H]1[C@H](O)[C@@H](C(=O)O)C[C@H]1NC(=N)N	inactive	–	–	–	–	–	–	–	–	–	–	–	–	–	–
CC/C=C1/C=CC(=O)[C@@H](O)[C@]12C(=O)N(OC)[C@@](C)(OC)[C@@H]2O	Active	> 50 µM	0.077 µM	> 100 µg/mL	> 100 µg/mL	> 50 µM	inactive	1.6 µM	> 50 µM	> 50 µM	inactive	> 100 µg/mL	> 50 µM	> 100 µg/mL	Activity (Influenza A virus [2]): Active; Activity (Influenza A virus [4]): Active; Activity (Influenza A virus [5]): Active; Activity (Influenza A virus [6]): Dose-dependent effect; Activity (Influenza A virus [8]): Dose-dependent effect; inhibition [9]: inactive; IC50 (Influenza A virus H3N2): 4.1 µM; inhibition [10]: Dose-dependent effect; inhibition [11]: inactive; Activity (Influenza A virus [13]): Active; IC50 (Influenza A virus [14]): 1.7 µM; Activity (Influenza A virus [15]): Dose-dependent effect; IC50 (Influenza A virus [16]): 5.5 µM; Activity (Influenza A virus [17]): Dose-dependent effect; CC50 [18]: > 200 µM; Activity (Influenza A virus [19]): inactive
C=C1[C@H](O)[C@@]2(C(=O)N1OC)/C(=C\CC)C=CC(=O)[C@H]2O	–	> 50 µM	–	> 100 µg/mL	> 100 µg/mL	> 50 µM	inactive	21 µM	> 50 µM	> 50 µM	inactive	> 100 µg/mL	> 50 µM	> 100 µg/mL	–
O=c1oc2cc(O)cc(O)c2c2ccccc12	–	–	3.6 µM	–	–	–	–	–	–	–	–	–	–	–	–
